In the library only some 6.8% were active in any assay of this set; here they are far more common.
HER2 expr 66K: lowers expression of human Her2 kinase; P04626; HER2 level % of control, % at 10 µM; SKBR-3 HER2 protein level, AlphaScreen, 18-24 h; hits give low values; AID 645; hit rate 0.69% among 65,000;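 active means HER2 level under 5% of the carrier-only control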;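 further: lower value means stronger loss of Her2 protein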
M1 antagonist: antagonists of rat M1 muscarinic receptor; P08482; hit rate 3.4% among 64,000; AID 628; CHO-M1 cells, Fluo-4 calcium, ACh EC80 antagonist mode; hits give low values; B-score at 10 µM;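 active means calcium fluorescence response, raw or row-and-column corrected B-score, differing from the plate sample mean either way at a set confidence level, mostly lower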
DUSP1 inh: human dual specificity phosphatase 1 inhibition. recombinant MKP-1, OMFP hydrolysis fluorescence. inhibition, %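 (compounds tested at a single concentration somewhere between 10 and 100 µM)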. P28562. hit rate 0.15% among 65,000. AID 374;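 active means inhibition above about 50%, limit read from the data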
Cdc25B block: inhibitors of human Cdc25B phosphatase | P30305 | recombinant Cdc25B, OMFP fluorescence Ex485/Em525 | inhibition, %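 (compounds tested at 10 µM final in the well)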 | hit rate 0.1% among 65,000; in the data active means inhibition above about 50%
M1 agonist: M1 muscarinic receptor agonism. hit rate 3% among 64,000. CHO-M1 cells, Fluo-4 calcium fluorescence, agonist mode; hits give high values. B-score at 10 µM;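 active means fluorescence rise, raw or as B-score row- and column-corrected plate score, outside the 99.7% band of its plate's samples, either direction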
HEK293 NFkB inh: lowers PMA/ionomycin-induced NF-kB signal in HEK293 cells. HEK-293 NF-kB luciferase reporter, luminescence. inhibition, % at 3 µM. hit rate 0.21% among 62,000. AID 465;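 active means inhibition above the mean of all tested compounds plus 3 SD, cut at about 40% in these data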
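Signal: luciferase luminescence; Material: HEK-293 cells with stable firefly luciferase reporter driven by four HIV NF-kB elements; Probe or stimulus: PMA with ionomycin; Replication: tested once; Times: 1 h compound pretreatment, then 16 h stimulation at 37 °C, 5% CO2; Benchmarks: DMSO and 10 µM reference inhibitor; Evaluation: per-plate % inhibition versus controls.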
M1 antag conf: M1 muscarinic receptor (rat) antagonism, confirmed; shares compounds with M1 antagonist; CHO-M1 cells, Fluo-4 calcium, ACh EC80 antagonism; hits give low values; calcium response (max-min fluorescence) at 10 µM; hit rate 43% among 1,700; AID 677;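 active means calcium response below the same-plate mean of wells given acetylcholine alone at its 80%-effect dose, minus 3 SD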
mGluR4 antag: acts on human mGluR4 in M1 antagonist selectivity test. shares compounds with M1 antagonist. AID 678. fluorescence response (max-min) at 10 µM. CHO-mGluR4 calcium flux, Fluo-4 fluorescence, glutamate EC80; hits give low values. hit rate 0.9% among 1,700;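 active means fluorescence response below the plate's average for near-maximal glutamate wells, less 3 SD of those wells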;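 further: raw unnormalized fluorescence span taken in the window right after glutamate addition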
Each line names hits and unclear results; the compound was inactive in the other large screens (follow-up assays come after a bar, where shown).

CCC(Sc1nncn1C)C(=O)Nc1ccccc1OC (configuration not stated)	none
CCc1c(C(=O)Nc2ccc(S(=O)(=O)N3CCOCC3)cc2)csc1C	none
CN(C)CCCN1c2ccccc2Sc2ccc(C(F)(F)F)cc21	M1 antagonist -15 (no result: HEK293 NFkB inh) | M1 antag conf 24 | mGluR4 antag inactive
CCOC(=O)N1CCC(NC(=O)CCc2c(C)nc3c(c(C)nn3C(C)(C)C)c2C)CC1	M1 antagonist -1 | M1 antag conf inactive | mGluR4 antag inactive
CCN(CC)CCn1c(OC)cc(=O)[nH]c1=O	M1 antagonist -2.4 | M1 antag conf inactive | mGluR4 antag inactive
O=C(CCNS(=O)(=O)c1cccc2nonc12)N1CCN(c2cccc(Cl)c2)CC1	M1 antagonist -3.13 | M1 antag conf 253 | mGluR4 antag inactive
Nc1ccc(CN2CCN(c3ccc4ccccc4n3)CC2)cc1	none
O=C(COC(=O)c1ccccc1Oc1ccccc1)NC1CCS(=O)(=O)C1 (configuration not stated)	M1 antagonist -1.5 | M1 antag conf inactive | mGluR4 antag inactive
CCN1CCN(c2ncnc3sc(C(=O)Nc4ccccc4F)c(C)c23)CC1	none
Clc1ccc(COc2ccccn2)c(Cl)c1	none (no result: HEK293 NFkB inh)
CC(=O)C1=C(O)C(=O)N(Cc2ccccc2)C1c1ccco1 (configuration not stated)	none
C=C(C)C1CC=C(CN2CCC(C(=O)OCC)CC2)CC1 (configuration not stated)	M1 antagonist -3.73 | M1 antag conf 422 | mGluR4 antag inactive
Cc1ccc(N(CC(=O)Nc2ccc3c(c2)OCCO3)S(=O)(=O)c2c(C)noc2C)cc1	M1 antagonist -3 | M1 antag conf inactive | mGluR4 antag inactive
COc1ccc(CCC(=O)NC2=NCCS2)cc1OC	none
CCCOc1ccccc1Nc1nnc(C)c(=O)[nH]1	none
Cc1ccc(-c2nnc3n2N=C(c2ccccc2)CS3)cc1	none
Cc1sc2ncnc(OCC(=O)c3ccc(S(=O)(=O)N4CCCC4)cc3)c2c1C	M1 antagonist -3.11 | M1 antag conf inactive | mGluR4 antag inactive
CCOc1ccc(N(CC(=O)NC2CCCC2)S(=O)(=O)c2c(C)[nH]c(=O)[nH]c2=O)cc1	none
Cn1c(Cl)nc2ccccc21	none
Cc1ccc(S(=O)(=O)Cn2nnnc2C(C(C)C)N2CCSCC2)cc1 (configuration not stated)	M1 antagonist -2.3 | M1 antag conf inactive | mGluR4 antag inactive
CN(C)CCSc1nc(N)c2c3c(sc2n1)CN(C)CC3	M1 antagonist -6.2 | M1 antag conf 545 | mGluR4 antag inactive
COc1ccc(S(=O)(=O)N2CCN(C3CCN(Cc4ccccc4)CC3)CC2)cc1	M1 antagonist -11 | M1 antag conf 189 | mGluR4 antag inactive
COc1cccc(C(=O)Cn2c(=N)n(C)c3ccccc32)c1	M1 antagonist -5 | M1 antag conf 443 | mGluR4 antag inactive
CC(C)(C)C(=O)/C(C#N)=c1\s/c(=C\c2ccncc2)c(=O)n1CCCN1CCOCC1	none
COc1ccc(CCNS(=O)(=O)c2ccc3c(c2)OCCO3)cc1	none
CCC(c1nnnn1C(C)C)N1CCN(C2CCCC2)CC1 (configuration not stated)	none
CC1(C)CC2CC(C)(CN2c2ncnc3ccccc23)C1 (configuration not stated)	M1 antagonist -2.16 | M1 antag conf inactive | mGluR4 antag inactive
CCOC(=O)c1oc2ccc(Br)cc2c1NC(=O)CN1CCN(C)CC1	M1 antagonist -2.9 | M1 antag conf 450 | mGluR4 antag inactive
O=C(CSc1c[nH]c2ccccc12)N1CCOCC1	none
c1ccc2c(c1)nc1sccn12	M1 antagonist -2.5 | M1 antag conf inactive | mGluR4 antag inactive
CCOC(=O)c1[nH]c2ccc(OC)cc2c1NC(=O)CN1CCSCC1	none
COc1cccc(NC(=O)c2ocnc2C)c1	none
O=C(CN1CCC(Cc2ccccc2)CC1)NC(=O)NCc1ccco1	none
CCOC(=O)c1c(-c2cccs2)csc1NC(=O)CN1CCOCC1	none
CC(=O)N=C(N)Sc1nc2ccccc2[nH]1	none (no result: HEK293 NFkB inh)
CCCCSc1nc2c(cnn2-c2ccc(F)cc2)c(=O)[nH]1	M1 antagonist -2.87 | M1 antag conf inactive | mGluR4 antag inactive
CCOC(=O)Cc1cnc(NC(=O)Cn2nnc(-c3ccc(OCC)cc3)n2)s1	none
CCN(CCNC(=O)C1CCCN(Cc2nc(-c3ccc(OC)cc3)oc2C)C1)c1ccccc1 (configuration not stated)	none
COc1cccc(NC(=O)N2CCC(N3CCCCC3)CC2)c1	none
COC(=O)c1cn(CC(=O)NC2CCCCC2)c2ccccc12	M1 antagonist -2 | M1 antag conf inactive | mGluR4 antag inactive
Cc1cccn2c(=O)c3cc(C(=O)N4CCc5ccccc54)n(C)c3nc12	none
Fc1ccc(-c2nnc(-c3ccc(Cl)cc3Cl)o2)cc1	none
COc1ccccc1-c1c(C)nn2c(N3CCCCCC3)cc(C)nc12	M1 antagonist -2.5 | M1 antag conf inactive | mGluR4 antag inactive
Cc1ccc(OCc2nnc(SCC(=O)c3ccccc3)n2Cc2ccco2)cc1	none
CCC1=NC(c2ccccc2OC)N(O)C1(C)C (configuration not stated)	M1 antagonist -15.3 | M1 antag conf 257 | mGluR4 antag inactive
COC(=O)/C=c1/sc2n(c1=O)CCN=2	none
Cc1ccc(Cn2c(C(=O)NCCCN3CCOCC3)cc3sccc32)cc1	M1 antagonist -3.23 | M1 antag conf 510 | mGluR4 antag inactive
O=C(Nc1nccs1)c1nc(-c2ccccc2)n(-c2ccccc2)n1	none
O=C(NCCN1CCN(C(=O)c2cccs2)CC1)c1cccs1	M1 antagonist -2.3 | M1 antag conf inactive | mGluR4 antag inactive
c1ccc(CN2CCN(CCN3CCn4c3nc3ccccc34)CC2)cc1	M1 antagonist -2.1 | M1 antag conf 566 | mGluR4 antag inactive
CSc1nc2sc3c(c2c(=O)n1C1CCCCC1)CCN(C)C3	M1 antagonist -4.8 (no result: HEK293 NFkB inh) | M1 antag conf 185 | mGluR4 antag inactive
CC(C)(C)c1[nH]nc2c1C(c1cccnc1)C(C#N)=C(N)O2 (configuration not stated)	M1 antagonist -4.1 | M1 antag conf inactive | mGluR4 antag 163
CCc1ccc(-c2nc(CN3CCC(C(=O)N4CCN(c5ccccn5)CC4)CC3)c(C)o2)cc1	M1 antagonist -2.63 | M1 antag conf inactive | mGluR4 antag inactive
CCN(C(=O)c1coc(=O)c2ccccc12)c1cc(OC)ccc1OC	none (no result: M1 antagonist, M1 agonist)
COc1ccc2nc(NC(=O)CN3CCN(C)CC3)sc2c1	none
COc1ccc(C(=O)Nc2nnc(Cc3cccs3)s2)cc1OC	M1 antagonist -17 | M1 antag conf inactive | mGluR4 antag inactive
